What is called EC50 is the concentration needed to bring the measured effect to its halfway point. In general, LC50 refers to the concentration lethal to half of the exposed cells or organisms.

This is an account of results in ChEMBL document CHEMBL3046303, “Nematotoxic phenolic compounds from Melia azedarach against Meloidogyne incognita” (J Agric Food Chem, 2012).

Format in all cases: functional, organism-based
The subject of assay [1] is Meloidogyne incognita. Description: Nematotoxic activity against Meloidogyne incognita (root-knot nematode). The method, boiled down: (§1)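 Freshly hatched J2 (24 h old), extracted from tomato roots, were exposed to test solutions at 25 J2 per well. Plates were kept in the dark at 28 °C with water and solvent-carrier controls. Nematodes were scored under an inverted microscope (40×) as motile or paralyzed. Paralysis was corrected for the water control by the Schneider-Orelli formula. EC50 came from log-logistic regression. Experiments were run twice.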

Assay [2] relates to Meloidogyne incognita. Description: Nematotoxic activity against freshly hatched Meloidogyne incognita J2 (root-knot nematode) isolated from tomato roots assessed as induction of nematode paralysis measured 24 hr after immersion in compound test solutions. The procedure, abridged: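 Freshly hatched (24 h) J2 extracted from tomato roots; 25 J2 per well in 96-well plates, kept in the dark at 28 °C. Motile or paralyzed J2 were scored under an inverted microscope at 40×. Paralysis was corrected for the water control (Schneider-Orelli). EC50 was fitted by log-logistic regression on the mean of five replicates; experiments were run twice.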

Assay [3] concerns Meloidogyne incognita. Description: Nematotoxic activity against freshly hatched Meloidogyne incognita J2 (root-knot nematode) isolated from tomato roots assessed as induction of nematode paralysis at 1000 ug/mL measured 24 hr after immersion in compound test solutions. The procedure, abridged:
as §1

For assay [4], the system named is Meloidogyne incognita. Description: Nematotoxic activity against freshly hatched Meloidogyne incognita J2 (root-knot nematode) isolated from tomato roots assessed as induction of microscopic damages in nematode body measured 24 hr after immersion in compound test solutions.

Each structure is given as a SMILES string. In brackets after ≈: the same amount, converted by molar mass. Activity calls are given as the source filed them. The calls are words filed in the database; no cut-off is given here.

With `Cc1ccc(C=O)o1` [5-METHYLFURFURAL], the concentration giving a half-maximal response (EC50) in the assay with Meloidogyne incognita [1] came to 45.7 µg/mL (≈ 0.415 mM). As for `Oc1cc(O)c2c(c1)O[C@@H](c1ccc(O)c(O)c1)[C@@H](O)C2` [(+)-EPICATECHIN], the EC50 in the assay with Meloidogyne incognita [2] is above 1000 µg/mL. `O=Cc1ccc(CO)o1` [AES-103] had an EC50 in the assay with Meloidogyne incognita [1] of 8.5 µg/mL (≈ 0.0674 mM). For the compound `O=C(O)c1ccccc1` [BENZOIC ACID], the EC50 in the assay on Meloidogyne incognita [2] was 501 µg/mL (≈ 4.1 mM). Regarding `O=C(O)c1ccc2ccccc2c1` [BETA-NAPHTOIC ACID], in the assay on Meloidogyne incognita [2], the EC50 is above 1000 µg/mL. For the compound `O=C(O)/C=C/c1ccc(O)c(O)c1` [CAFFEIC ACID], the result in the assay on Meloidogyne incognita [3] was inactive. In addition, the EC50 with Meloidogyne incognita [2] is above 1000 µg/mL.

For the compound `Oc1cc(O)c2c(c1)OC(c1ccc(O)c(O)c1)C(O)C2` (stereo not given) [CATECHIN], the concentration for a half-maximal effect (EC50) with Meloidogyne incognita [2] is above 1000 µg/mL. For the compound `O=C(/C=C/c1ccc(O)c(O)c1)O[C@@H]1C[C@](O)(C(=O)O)C[C@@H](O)[C@H]1O` [CHLOROGENIC ACID], in the assay with Meloidogyne incognita [2], the EC50 was above 1000 µg/mL. For the compound `O=C(O)/C=C/c1ccc(O)cc1` [COUMARIC ACID], the EC50 in the assay with Meloidogyne incognita [2] was 840 µg/mL (≈ 5.12 mM). Turning to `COc1cc(/C=C/C(=O)O)ccc1O` [FERULATE], the EC50 in the assay with Meloidogyne incognita [2] is above 1000 µg/mL. In the case of `O=Cc1ccco1` [FURFURAL], a half-maximal response in the assay on Meloidogyne incognita [1] (EC50) required 41.1 µg/mL (≈ 0.428 mM). The outcome with Meloidogyne incognita [4] was Active. Consider `O=C(O)c1cc(O)c(O)c(O)c1` [GALLIC ACID], for which the EC50 in the assay on Meloidogyne incognita [2] was above 1000 µg/mL.

With `CCCCCC(=O)O` [HEXANOATE], in the assay on Meloidogyne incognita [1], the midpoint of the response, the EC50, lay at 38.3 µg/mL (≈ 0.33 mM). As for `O=C(O)CC(O)C(=O)O` (stereo not given) [MALIC ACID], the EC50 in the assay with Meloidogyne incognita [2] is above 1000 µg/mL. For the compound `O=C(O)c1cccnc1` [NIACIN], in the assay with Meloidogyne incognita [2], the EC50 came to 1730 µg/mL (≈ 14.1 mM). Take `CCCCCCCCCCCCCCCC(=O)O` [PALMITIC ACID]: the concentration for a half-maximal effect (EC50) with Meloidogyne incognita [1] amounted to 38.3 µg/mL (≈ 0.149 mM). Consider `O=C(O)c1ccc(O)cc1` [PARABEN], for which, in the assay on Meloidogyne incognita [2], the EC50 worked out at 871 µg/mL (≈ 6.31 mM). Consider `O=C(O)c1ccc(O)c(O)c1` [PROTOCATECHUIC ACID], for which the EC50 in the assay with Meloidogyne incognita [2] is above 1000 µg/mL.

`C[C@@H]1O[C@@H](OC[C@H]2O[C@@H](Oc3c(-c4ccc(O)c(O)c4)oc4cc(O)cc(O)c4c3=O)[C@H](O)[C@@H](O)[C@@H]2O)[C@H](O)[C@H](O)[C@H]1O` [RUTIN]: in the assay on Meloidogyne incognita [2], the EC50 was above 1000 µg/mL.

Consider `O=C(O)c1ccccc1O` [SALICYLIC ACID], for which the LC50 in the assay on Meloidogyne incognita [1] came out at 46 µg/mL (≈ 0.333 mM). Further, in the assay with Meloidogyne incognita [3], the result was Active. Besides, the EC50 in the assay with Meloidogyne incognita [2] was determined as 379 µg/mL (≈ 2.74 mM). `COc1cc(C(=O)O)ccc1O` [VANILLIC ACID]: the EC50 in the assay with Meloidogyne incognita [2] is above 1000 µg/mL.
